Measurements published in ChEMBL document CHEMBL1141383, “Polycationic sulfonamides for the sequestration of endotoxin” (J Med Chem, 2007).

How the values were obtained:
HEK293 = assay: Inhibition of LPS-induced NF-kappaB production in HEK293 cells; assay type: functional, cell-based; details: Homo sapiens
Method in brief: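 HEK293 cells cotransfected with TLR4, CD14 and MD2 were stimulated with LPS, and induction of NF-κB was quantified. IC50 is the concentration inhibiting 50% of the response. Run in triplicate with polymyxin B reference and negative and positive controls.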

J774.1 = assay: Inhibition of LPS-induced nitric oxide production in murine J774.1 cells by automated Griess assay; assay type: functional, cell-based; details: Mus musculus
Method in brief: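 Murine macrophage J774A.1 cells were stimulated with 100 ng/mL LPS, and NO was read by automated Griess assay. IC50 is the concentration inhibiting 50% of the response. Run in triplicate with polymyxin B reference and negative and positive controls.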

[1] = Binding affinity to lipid A moiety of LPS in gram negative bacteria by fluorescent-based displacement assay
Method in brief: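 LPS binding measured by automated rapid-throughput fluorescence displacement of the probe BODIPY-TR cadaverine from LPS. ED50 is the concentration displacing 50% of LPS-bound probe. Run in triplicate, with polymyxin B as reference and negative and positive controls.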

Blood [2] = assay: Inhibition of LPS-induced IL6 release in human whole blood; assay type: functional, tissue-based
Method in brief: (§1)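 Healthy human whole blood, ex vivo, was stimulated with LPS. TNF-α, IL-1β, IL-6, IL-8, IL-10 and IL-12p70 were quantified concurrently by a multiplexed flow-cytometric bead array. IC50 is the concentration inhibiting 50% of the response. Run in triplicate with polymyxin B reference and negative and positive controls.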

Blood [3] = assay: Inhibition of LPS-induced IL8 release in human whole blood; assay type: functional, tissue-based; method in brief: as §1
Blood [4] = assay: Inhibition of LPS-induced TNFalpha release in human whole blood; assay type: functional, tissue-based; method in brief: as §1
Mus musculus [5] = assay: Protection against LPS-induced lethality in galactosamine-sensitized CF1 mouse model of septic shock at 8 mg/kg after 24 hrs; assay type: functional, organism-based; parameters: dose 8 mg/kg
Method in brief: (§2)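 Female outbred CF-1 mice, 9–11 weeks old and 22–28 g, were sensitized with D-galactosamine. Cohorts of five received graded compound doses in saline i.p. in one flank, immediately before an i.p. challenge of 200 ng E. coli 0111:B4 LPS (2× LD100) in the other flank. Lethality was scored at 24 h.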

Mus musculus [6] = assay: Protection against LPS-induced lethality in galactosamine-sensitized CF1 mouse model of septic shock at >2 mg/kg after 24 hrs; assay type: functional, organism-based; method in brief: as §2

Row | Compound | IC50 (HEK293) [µM] | IC50 (J774.1) [µM] | ED50 [1] [µM] | IC50 (Blood [2]) [µM] | IC50 (Blood [3]) [µM] | IC50 (Blood [4]) [µM] | Activity (Mus musculus [5]) | IC50 [1] [µM] | Activity (Mus musculus [6])
1 | CCCCCCCCS(=O)(=O)NCCCNCCCNCCCCNCCCN | 0.816 | 6.47 | 2.84 |  |  |  |  |  | 
2 | CCCCCCCCCCCCS(=O)(=O)NCCCN(CCCNCCCNCCCCNCCCN)CCCNS(=O)(=O)CCCCCCCCCCCC | 16.4 | 0.51 | 6.82 |  |  |  |  |  | 
3 | CCCCCCCCCCCCCCCCS(=O)(=O)NCCCNCCCNCCCCNCCCNCCCNS(=O)(=O)CCCCCCCCCCCCCCCC | 11.7 | 6.3 | 133 |  |  |  |  |  | 
4 | CCCCCCCCS(=O)(=O)NCCCNCCCNCCCCNCCCNCCCNS(=O)(=O)CCCCCCCC | 0.607 | 0.577 | 2.6 |  |  |  |  |  | 
5 | CCCCCCCCCCCCCCCCS(=O)(=O)NCCCN(CCCNCCCCNCCCN)CCCNS(=O)(=O)CCCCCCCCCCCCCCCC | 4.85 | 15.1 | 26.4 |  |  |  |  |  | 
6 | CCCCCCCCCCS(=O)(=O)NCCCNCCCCNCCCN | 0.5 | 4.42 | 3.7 |  |  |  |  |  | 
7 | CCCCCCCCS(=O)(=O)NCCCNCCCNCCCN | 5.56 |  | 6.7 |  |  |  |  |  | 
8 | CCCCCCCCCCCCCCCCCCS(=O)(=O)NCCCNCCCNCCCCNCCCN | 1.06 | 0.23 | 4.45 |  |  |  |  |  | 
9 | CCCCCCCCCCS(=O)(=O)NCCCNCCCNCCCCNCCCNCCCNS(=O)(=O)CCCCCCCCCC | 4.2 | 0.692 | 13.5 |  |  |  |  |  | 
10 | CCCCCCCCS(=O)(=O)NCCCNC/C=C/CNCCCN | 12.7 |  | 12.4 |  |  |  |  |  | 
11 | CCCCCCCCCCCCS(=O)(=O)NCCNCCCNCCN | 0.686 |  | 4.77 |  |  |  |  |  | 
12 | CCCCCCCCCCCCCCCCCCS(=O)(=O)NCCCNCCCCNCCCN | 0.36 | 0.48 | 6.01 | 8.8 | 15.4 | 18 |  |  | 
13 | CCCCCCCCCCCCCCCCCCS(=O)(=O)NCCCN(CCCNCCCCNCCCN)CCCNS(=O)(=O)CCCCCCCCCCCCCCCCCC | 64 |  | 28.3 |  |  |  |  |  | 
14 | CCCCCCCCCCCCCCCCS(=O)(=O)NCCCN(CCCNCCCNCCCCNCCCN)CCCNS(=O)(=O)CCCCCCCCCCCCCCCC | 2.68 | 5.2 | 9.31 |  |  |  |  |  | 
15 | CCCCCCCCCCCCS(=O)(=O)NCCCNCCCNCCCCNCCCNCCCNS(=O)(=O)CCCCCCCCCCCC | 10.3 | 5 | 55.2 |  |  |  |  |  | 
16 | CCCCCCCCCCCCCCCCS(=O)(=O)N(CCCN)CCCCNCCCN | 2.68 | 13.7 | 45.6 |  |  |  |  |  | 
17 | CCCCCCCCCCCCCCCCS(=O)(=O)NCCCOCCCCOCCCN | 22.4 | 30.9 | > 5000 |  |  |  |  |  | 
18 | CCCCCCCCCCCCCCCCS(=O)(=O)NCCCNCCCCNCCCN | 0.28 | 0.45 | 3.87 | 8.17 | 15.2 | 22.1 | Dose-dependent effect |  | 

Row | Compound | IC50 (HEK293) [µM] | IC50 (J774.1) [µM] | ED50 [1] [µM] | IC50 (Blood [2]) [µM] | IC50 (Blood [3]) [µM] | IC50 (Blood [4]) [µM] | Activity (Mus musculus [5]) | IC50 [1] [µM] | Activity (Mus musculus [6])
19 | CCCCCCCCCCCCS(=O)(=O)NCCCNCCCNCCCCNCCCN | 0.19 | 0.39 | 2.92 | 12.1 | 15.3 | 30.1 |  |  | 
20 | CCCCCCCCCCCCCCCCS(=O)(=O)NCCCN(CCCN)CCCN | 9.19 |  | 12.3 |  |  |  |  |  | 
21 | CCCCCCCCS(=O)(=O)NCCNCCCNCCN | 13.8 |  | 10.6 |  |  |  |  |  | 
22 | CCCCCCCCCCCCS(=O)(=O)NCCCNC/C=C/CNCCCN | 0.522 |  | 3.83 |  |  |  |  |  | 
23 | CCCCCCCCCCCCCCCCCCS(=O)(=O)NCCCNCCCNCCCCNCCCNCCCNS(=O)(=O)CCCCCCCCCCCCCCCCCC | 6.49 | 4.22 | 5000 |  |  |  |  |  | 
24 | CCCCCCCCCCS(=O)(=O)NCCCN(CCCNCCCCNCCCN)CCCNS(=O)(=O)CCCCCCCCCC | 5.17 | 1.1 | 2.4 |  |  |  |  |  | 
25 | CCCCCCCCCCCCS(=O)(=O)NCCCNCCCNCCCN | 0.363 |  | 4.27 |  |  |  |  |  | 
26 | CCCCCCCCCCCCS(=O)(=O)NCCCNCCCCNCCCN | 0.41 | 1.34 | 2.69 |  |  |  |  |  | 
27 | CCCCCCCCS(=O)(=O)NCCCNCCCCNCCCN | 33.3 | 1.44 | 6.64 |  |  |  |  |  | 
28 | CCCCCCCCCCCCS(=O)(=O)NCCCN(CCCNCCCCNCCCN)CCCNS(=O)(=O)CCCCCCCCCCCC | 13.2 | 2.27 | 3.98 |  |  |  |  |  | 
29 | CCCCCCCCCCCCCCCCS(=O)(=O)NCCCNCCCNCCCCNCCCN | 0.2 | 0.12 | 4.71 | 5.92 | 15.1 | 14.2 | Dose-dependent effect | 4.2 | 
30 | CCCCCCCCCCS(=O)(=O)NCCCNCCCNCCCCNCCCN | 0.278 | 1.09 | 2.89 | 29.4 | 22.4 | 32.9 |  |  | 
31 | CCCCCCCCCCS(=O)(=O)NCCCN(CCCNCCCNCCCCNCCCN)CCCNS(=O)(=O)CCCCCCCCCC | 2.2 | 0.43 | 1.16 |  |  |  |  |  | 
32 | CCCCCCCCS(=O)(=O)NCCCN(CCCNCCCNCCCCNCCCN)CCCNS(=O)(=O)CCCCCCCC | 0.3 | 0.32 | 2.62 | 7.77 | 12.5 | 11 |  |  | Toxic
33 | CCCCCCCC(=O)NCCCN(CCCNCCCCNCCCN)CCCNC(=O)CCCCCCC | 9.76 | 9.02 | 1 |  |  |  |  |  | 
34 | CCCCCCCC(=O)NCCCN(CCCNCCCNCCCCNCCCN)CCCNC(=O)CCCCCCC | 3.17 | 2.48 | 1.32 |  |  |  |  |  | 
35 | CCCCCCCCCCCCCCCCS(=O)(=O)NCCN(CCN)CCN | 0.379 |  | 3.54 |  |  |  |  |  | 
36 | CCCCCCCCS(=O)(=O)NCCCN(CCCNCCCCNCCCN)CCCNS(=O)(=O)CCCCCCCC | 0.669 | 1.82 | 2.17 |  |  |  |  |  | 
